The campaign covered roughly 190,000 compounds. About 1,300 (0.68%) were called active. The list comes from a sample in which actives are over-represented; it also holds similar structures and randomly drawn compounds. Unmarked numbers belong to inactive results.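 Rule for the calls: active = primary screen inhibition at 20 µM above a set limit (cut at about 50% in these data); inactive = the rest.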
system: diaphorase (Clostridium kluyveri); experiment: compounds blocking diaphorase resazurin reduction – biochemical, uHTS, resorufin fluorescence, counter-screen for diaphorase-coupled primary assays, primary screen (AID 1217);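 note: plate controls were DMSO with full reaction for no effect and wells lacking NADH for full effect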; details: diaphorase resazurin-to-resorufin fluorescence, NADH, 16 min; at 20 µM; stronger effect = higher value; bacterial (C. kluyveri) enzyme, not human
Summary of the method: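 Test system: Clostridium kluyveri diaphorase enzyme / Quantity: diaphorase at 0.14 U/mL in enzyme working solution / Incubation: 16-min room-temperature incubation before reading / Benchmarks: NADH-free wells as positive control, DMSO-only neutral wells / Signal: resorufin fluorescence 544/590 nm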

| Structure (SMILES) | inhibition |
| --- | --- |
| CN(C(=O)CSc1nnc(Nc2ccccc2)s1)C1CCS(=O)(=O)C1 (stereo not given) | 15% |
| Cc1ccc2[nH]c(=O)c(CN3CCCCC3)c(-c3ccccc3)c2c1 | 68.3% (active) |
| CCCCCCCNc1nc(Cl)nc(NCCO)n1 | -16.1% |
| COC(=O)c1ccc(/C=N\n2c(C)nnc2C)cc1 | -6.4% |
| COc1cccc(OC)c1C(=O)NC(=S)Nc1ccc(N2CCOCC2)c(Cl)c1 | 27.9% |
| CC1=CC(C)(C)N(C(=O)CSc2nnc(-c3ccccc3)o2)c2ccc(C)cc21 | 6.9% |
| COc1ccc(CS(=O)/C(Cl)=C(/Cl)C(=O)Nc2ccc(OC)nc2)cc1 (stereo not given) | 1% |
| COCCCNC(=O)Cn1c(=O)n(Cc2ccccc2Cl)c(=O)c2cc(OC)c(OC)cc21 | 9.4% |
| CCOc1ccc(CN2CCCN(C)CC2)cc1 | 76.8% (active) |
| COC(=O)/C=C\C(=O)Nc1cccc([N+](=O)[O-])c1 | -5.8% |
| CCCc1[nH]nc2c1C(c1c(C)nn(-c3ccccc3)c1Cl)C(C#N)=C(N)O2 (stereo not given) | 26.8% |
| COc1ccc(CNC(=O)CN(Cc2ccc(Cl)cc2)S(C)(=O)=O)cc1 | 12.3% |
| O=C(COC(=O)c1cc([N+](=O)[O-])ccc1NCc1ccccc1)NC1CCCCC1 | 3% |
| COc1ccc(N(C(=O)c2ccc(C)cc2)S(=O)(=O)c2cccs2)cc1 | 18.3% |
| COc1ccc(-c2[nH]ncc2/C=N/NC(=O)c2cc(Br)ccc2O)c(OC)c1 | 8.8% |
| CC(C)(C)c1csc(NC2=NS(=O)(=O)c3ccccc32)n1 | 15.4% |
| Cc1csc(SCC(=O)Nc2sccc2C#N)n1 | -2.4% |
| CC(C)(C)SCCNC(=O)c1cccc([N+](=O)[O-])c1 | 1.8% |
| Cc1ccc(S(=O)(=O)N(C)C)cc1NC(=O)/C=C/c1cccs1 | 15.5% |
| CC(C)(C)NC(=O)COc1ccc(CNc2ccc3[nH]c(=O)[nH]c3c2)cc1 | 54.2% (active) |
| Cc1cc(-c2csc(N)n2)c(C)n1-c1ccccc1 | 19.9% |
| Cc1ccnc(-n2sc3ccccc3c2=O)n1 | 57% (active) |
| COc1ccc(NC(=O)Nc2ccc3nc(C)c(C)nc3c2)cc1 | 13.6% |
| CN1CCN(C(=O)C2=C[C@H](c3ccc4c(c3)OCO4)C[C@H](OCc3ccc(CO)cc3)O2)CC1 | 5.9% |

| Structure (SMILES) | inhibition |
| --- | --- |
| CN(C)c1ccc(/C=N/Nc2cc(N3CCOCC3)nc(N3CCOCC3)n2)cc1 | 58% (active) |
| CCCn1c(C)cc(C(=O)COC(=O)c2c(C)nn(-c3ccccc3)c2C)c1C | 18.9% |
| O=C(Nc1cc(N2CCOCC2)ncn1)NC1(C(F)(F)F)Oc2ccc(Cl)cc2O1 (stereo not given) | 62.6% (active) |
| CCN1C(=O)c2cccc3c(N)ccc1c23 | 57.3% (active) |
| CC(C)(C)NC(=O)C(=O)NN=C1CCCCCCC1 | 3.8% |
| c1ccc(C2=Nc3cccc4cccc(c34)N2)cc1 | 27% |
| COc1ccc(/C=C(\NC(=O)c2ccc(OC)c(OC)c2)C(=O)NCCc2c[nH]c3ccccc23)cc1 | 13.6% |
| CN1CCN(/N=C/c2ccc(-c3ccc([N+](=O)[O-])cc3)o2)CC1 | -3.7% |
| CC(=O)NC1C(OCc2ccccc2)OC(COC(C)=O)C(OC(C)=O)C1OC(C)=O (stereo not given) | 9% |
| CC(C)C(C)(C#N)NC(=O)CSc1nncn1-c1ccccc1 (stereo not given) | 12.5% |
| CCOc1ccccc1Nc1ccc(C(=O)O)cc1[N+](=O)[O-] | 9.2% |
| COc1ccc(N2CCN(CCCNC(=O)C3CCN(S(=O)(=O)N4CCOCC4)CC3)CC2)cc1 | 0.3% |
| Cc1cccc(N2CCC(NCc3c(C(=O)N4CCCCC4)nc4c(C)cccn34)CC2)c1 | -5.4% |
| CN1CCN(CC(=O)Nc2cccc([N+](=O)[O-])c2)CC1 | 12% |
| COc1cc(N/C=C2\CC(=O)NC(C)=C2C#N)cc(OC)c1OC | 51.1% (active) |
| C/C(=N\NC(=O)OC(C)(C)C)c1ccc[nH]1 | 1.8% |
| O=C(Oc1cccc(NC2=NS(=O)(=O)c3ccccc32)c1)c1ccncc1 | 50.9% (active) |
| Cc1coc2c(O)cc3c(c12)OC1(N2CCCCC2)C(=O)NCCCC31 (stereo not given) | 56.1% (active) |
| O=C(N1CCCCC1)N1CCN(C(=O)N2CCCCC2)CC1 | -5.4% |
| CCOc1ccc(-n2c(O)c(/C=N/c3ccnn3Cc3ccncc3)c3ccccc3c2=O)cc1 | -12.9% |
| CN(CCc1cn[nH]c1)C(=O)CC1C(=O)NCCN1Cc1cccc(Oc2ccccc2)c1 (stereo not given) | 8.5% |
| CCN(CC)c1ccc2oc(=O)c(C)nc2c1 | 62.3% (active) |
| COc1cccc(-n2c(=S)[nH]c3c(oc4ccccc43)c2=O)c1 | 71.4% (active) |
| CC(=O)Nc1cccc(-c2nc3ccccc3s2)c1C | 6.8% |

| Structure (SMILES) | inhibition |
| --- | --- |
| CCCCCC(=O)NC(=S)NNC(=O)c1ccc([N+](=O)[O-])cc1 | 54.7% (active) |
| COc1ccc(CC(NC(C)=O)C(=O)NC2CCN(C(=O)c3ccc(OC)c(OC)c3)CC2)cc1OC (stereo not given) | 10.9% |
| COc1ccc(CN2CCC(c3nc4ccc(Cl)cc4[nH]3)CC2)cc1 | 2.5% |
| CCOc1cccc(C(=O)Nc2cccnc2)c1 | -6.7% |
| Cc1nc2ccccc2n1CC(=O)N/N=C/c1cccnc1 | 8.6% |
| CCOC(=O)C1CCN(C(=O)C2(NC(=O)Nc3cccc(F)c3)CCCCC2)CC1 | -16.4% |
| Cc1cccc(NC(=O)CSc2nnc(-c3ccco3)o2)c1 | 9.8% |
| C[C@H](NC(=O)c1ccccc1Cl)C(=O)OCCOc1cccc(Cl)c1 | 11.2% |
| N#CC1(NC(=O)COc2ccc3oc4ccccc4c3c2)CCCCC1 | -0.7% |
| OC(C#CCN1CCOCC1)(c1ccccc1)C1CCCCC1 (stereo not given) | -10.7% |
| COc1ccc(C(=O)NC(=S)NNC(=O)CCc2ccccc2)cc1 | 54% (active) |
| Brc1ccc(CSc2ccc(-c3ccco3)nn2)cc1 | 6.5% |
| Cc1cccc(OP(=O)(Nc2c(C)n(C)n(-c3ccccc3)c2=O)Oc2cccc(C)c2)c1 | 14.1% |
| CCOC(=O)N1CCN(C(c2cccnc2)c2ccc3cccnc3c2O)CC1 (stereo not given) | 48.3% |
| Cc1cc(C)n(CC(=O)Nc2ccc([N+](=O)[O-])cc2)n1 | 19.4% |
| Cc1ccnc(Nc2nc3ccccc3s2)n1 | -16.3% |
| COc1cccc(CC2(CO)CCCN(Cc3nc(-c4cccs4)oc3C)C2)c1 (stereo not given) | 17.2% |
| COc1ccc(/C=C/CN2CCN(Cc3ccc(C)cc3)C(CCO)C2)cc1 (stereo not given) | 7.2% |
| OC(COc1ccc(CN2CCSCC2)cc1)CN1CCCCC1 (stereo not given) | 6.8% |
| CCOc1ccc(-c2n[nH]c(=S)n2/N=C/c2cc3c(cc2[N+](=O)[O-])OCO3)cc1 | 41.6% |
| O=C(Oc1ccccc1)c1ccc2nccnc2c1 | 6.5% |
| Cc1cc(Oc2ccccc2)nc(N2CCOCC2)n1 | 8.4% |
| S=C(Cc1ccc(Cl)cc1)N1CCOCC1 | -0.3% |
| CCc1ccc(N(CC(=O)Nc2sc3c(c2C(=O)OC)CCCC3)S(C)(=O)=O)cc1 | 28.6% |

| Structure (SMILES) | inhibition |
| --- | --- |
| Cc1nccn1CC(=O)N/N=C/c1ccc(O)c(O)c1 | 50.4% (active) |
| CC1=C/C(=N\S(=O)(=O)c2ccccc2)C(C(C)C)=CC1=O | 21.7% |
| O=C(/C=C/c1ccc(F)cc1)NCCNC(=O)/C=C/c1ccc(F)cc1 | 3.6% |
| O=C(C(Cl)Cl)N1CCN(c2ccccn2)CC1 | 3% |
| Cc1ccc(NC(=O)c2sccc2C)cc1[N+](=O)[O-] | 12.8% |
| O=[N+]([O-])c1cccc(-c2nnc3c4ccccc4c4ccccc4n23)c1 | 3.7% |
| Cc1cc(OCC(=O)NC2CCN(C)CC2)ccc1[N+](=O)[O-] | 3.6% |
| CC(Sc1nc2c([nH]c3ccccc32)c(=O)n1C)c1ccccc1 (stereo not given) | 2.9% |
| O=C(CO/N=C/c1ccc(OC(F)F)cc1)NCc1ccc(F)cc1 | 9.6% |
| O=C(Cc1cccs1)Nc1nnc(SCc2ccc(F)cc2)s1 | 11.1% |
| C=CCNC(=S)NNC(=O)COc1c(Cl)cc(Cl)cc1Cl | 10.5% |
| O=c1[nH]c(=S)[nH]c2[nH]c(=S)[nH]c12 | 87.4% (active) |
| Cc1cc2c(cc1C)[n+](C)cn2CC(O)COCC1CC=CCC1 (stereo not given) | 1.5% |
| CC1=C/C(=N\OS(=O)(=O)c2ccccc2)C=CC1=O | 71.4% (active) |
| O=C(CSc1ncn[nH]1)Nc1ccnc2ccccc12 | -2.2% |
| Cc1[nH]n(-c2ccc(Cl)cc2)c(=O)c1/C=N/n1c(C)nc2ccccc2c1=O | -6.7% |
| COc1ccc(OC)c2[nH]c(=O)c(CCNC(=O)C(C)(C)C)cc12 | 2.9% |
| COc1ccc(C(=O)N/N=c2\oc3ccccc3cc2C(N)=O)cc1 | 75.5% (active) |
| Oc1c(CN2CCN(c3ccc(F)cc3)CC2)cc(Cl)c2cccnc12 | 14.9% |
| Cn1c2ccccc2c(=O)c2c(O)cccc21 | -1% |
| Cc1ccc(NS(=O)(=O)c2ccc(C)c(NC(=O)COc3ccc4ccccc4c3)c2)c(C)c1 | 30.9% |
| COc1ccc(C=Nc2cccc3ncccc23)cc1 | 39.7% |
| Cc1ccc(NC(=O)CSc2nnc(COc3ccccc3C)o2)cc1 | 55.6% (active) |

— PubChem BioAssay AID1217 (Sanford-Burnham Center for Chemical Genomics, 2008)
